Reference: ChEMBL document CHEMBL4706625, “Synthesis of Guaianolide Analogues with a Tunable α-Methylene-γ-lactam Electrophile and Correlating Bioactivity with Thiol Reactivity” (J Med Chem, 2020)
Active and inactive are the calls of the source. No cut-off for these calls is given here.

Legend:
[1] = Thiol-reactivity using La antigen containing reactive cysteine C245 at 0.5 mM incubated for 1 hr by MS analysis based ALARM MSPS analysis; details: 500 µM
[2] = Thiol-reactivity using 13C-labeled La antigen containing reactive cysteine C245 at 400 uM at 37 degreeC for 90 mins in absence of DTT by 2D 1H-13C HMQC ALARM NMR spectroscopy; type: ADME; details: 1.5 h
In short: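 ALARM NMR: compound (400 μM final) was incubated with 13C-methyl-labeled La antigen (50 μM final) at 37 °C for 90 min, without and with 20 mM DTT. Reactivity was scored from 13C-methyl chemical shift changes and attenuation of diagnostic peaks in 1H-13C HMQC spectra without DTT.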

[3] = Toxicity in African green monkey Vero cells assessed as reduction in cell viability incubated for 48 hrs by Alamar blue assay; type: cell-based, Chlorocebus sabaeus
HEK293 [4] = experiment: Inhibition of TNFalpha-induced canonical NF-kappaB signaling (unknown origin) expressed in HEK293 cells assessed as residual NF-kappaB activity at 7.5 uM pre-incubated for 30 mins followed by TNFalpha stimulation for 8 hrs by NF-kappaB-driven SEAP assay; details: Homo sapiens, time 510.0 min
A549 [5] = experiment: Inhibition of TNFalpha-induced canonical NF-kappaB signaling (unknown origin) expressed in human A549 cells at 20 uM […] by NF-kappaB-driven luciferase reporter gene assay; type: cell-based; details: time 500.0 min
HEK293 [6] = experiment: Inhibition of TNFalpha-induced canonical NF-kappaB signaling (unknown origin) expressed in HEK293 cells assessed as residual NF-kappaB activity at 7.5 uM pre-incubated for 30 mins followed by TNFalpha stimulation for 8 hrs by NF-kappaB-driven SEAP assay; type: cell-based; details: Homo sapiens, time 510.0 min
In short: (§1)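 HEK293 cells stably carrying an NF-κB-driven SEAP reporter were grown in DMEM with 10% FBS, penicillin/streptomycin and 0.5 mg/mL G418 at 37 °C, 5% CO2. They were seeded at 5,000 cells/well 24 h ahead. Compounds (1–7.5 μM, 0.5% DMSO final) were added for 30 min, then TNF-α at 22.5 ng/mL final for 8 h. Secreted SEAP in the medium was quantified chemiluminescently, relative to the induced control set as 100%.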

A549 [7] = experiment: Inhibition of TNFalpha-induced canonical NF-kappaB signaling (unknown origin) expressed in human A549 cells assessed as residual NF-kappaB activity at 10 uM […] by NF-kappaB-driven luciferase reporter gene assay; type: cell-based; details: time 500.0 min
A549 [8] = experiment: Inhibition of TNFalpha-induced canonical NF-kappaB signaling (unknown origin) expressed in human A549 cells assessed as residual NF-kappaB activity at 20 uM […] followed by TNFalpha stimulation for 8 hrs by NF-kappaB-driven luciferase reporter gene assay; type: cell-based; details: time 500.0 min
HEK293 [9] = experiment: Inhibition of TNFalpha-induced canonical NF-kappaB signaling (unknown origin) expressed in HEK293 cells at 7.5 uM pre-incubated for 30 mins followed by TNFalpha stimulation for 8 hrs by NF-kappaB-driven SEAP assay; type: cell-based; details: Homo sapiens, time 510.0 min
In short: as §1

A549 [10] = experiment: Inhibition of TNFalpha-induced canonical NF-kappaB signaling (unknown origin) expressed in human A549 cells at 10 uM […] by NF-kappaB-driven luciferase reporter gene assay; type: cell-based; details: time 500.0 min

What does the source list for `CCN(CC)c1ccc2c(C)c(-c3ccc(N4C(=O)C=CC4=O)cc3)c(=O)oc2c1`?
Activity [1]: Active; Activity [2]: Active

What does the source list for `C=C1C(=O)N[C@@H]2C3=CC(=O)CC3=C(C)CC[C@@H]12`?
IC50 at 48 h [3]: > 200 µM; inhibition (HEK293 [4]): inactive; inhibition (A549 [5]): inactive

Which Activity [1] does the source give for `C=C1C(=O)O[C@H]2C3=C(c4ccccc4)C(=O)CC3=C(C)CC[C@H]12` here?
The Activity was “Active”.

What about the Activity [2] of the same molecule?
The Activity was “Active”.

With `C=C1C(=O)N[C@@H]2C3=C(c4ccccc4)C(=O)CC3=C(C)CC[C@@H]12` as the molecule, how does the inhibition (A549 [5]) read?
The inhibition was “inactive”.

Which Activity (HEK293 [6]) does the source give for `C=C1C(=O)O[C@@H]2[C@H]3O[C@]3(C)CC/C=C(\C)CC[C@@H]12` here?
The Activity was 20%.

And the Activity (A549 [7])?
The Activity was 53%.

What does the source list for `C=C1C(=O)N(c2ccc(C(F)(F)F)cc2)[C@@H]2C3=C(c4ccccc4)C(=O)CC3=C(C)CC[C@@H]12` (relative stereo)?
Activity (HEK293 [6]): 44%; Activity (A549 [7]): 62%; Activity [1]: Not Active; Activity (A549 [8]): 21%; Activity [2]: Not Active

With `C=C1C(=O)N(C(C)=O)[C@@H]2C3=CC(=O)CC3=C(C)CC[C@@H]12` (relative stereo) as the molecule, how does the Activity (HEK293 [6]) read?
Its Activity is 19%.

What about the Activity (A549 [7]) of the same molecule?
Its Activity is 59%.

And the Activity (A549 [8])?
The Activity was 28%.

For `C=C1C(=O)N(C)[C@@H]2C3=C(c4ccccc4)C(=O)CC3=C(C)CC[C@@H]12` (relative stereo), which inhibition (A549 [5]) is on record?
The inhibition was “inactive”.

Which inhibition (HEK293 [9]) does the source give for `C=C1C(=O)N(S(=O)(=O)c2ccc(C)cc2)[C@@H]2C3=C(c4ccccc4)C(=O)CC3=C(C)CC[C@@H]12` (relative stereo) here?
Its inhibition is 100%.

What about the inhibition (A549 [10]) of the same molecule?
Its inhibition is 100%.

Which inhibition (HEK293 [4]) does the source give for `C=C1C(=O)N(c2ccc(OC)cc2)[C@@H]2C3=C(c4ccccc4)C(=O)CC3=C(C)CC[C@@H]12` (relative stereo) here?
Its inhibition is “inactive”.

And the inhibition (A549 [5])?
Its inhibition is “inactive”.

Which inhibition (HEK293 [4]) does the source give for `C=C1C(=O)N(c2ccccc2)[C@@H]2C3=C(c4ccccc4)C(=O)CC3=C(C)CC[C@@H]12` (relative stereo) here?
Its inhibition is “inactive”.

What about the inhibition (A549 [5]) of the same molecule?
The inhibition was “inactive”.

For `OC(Cn1cncn1)(Cn1cncn1)c1ccc(F)cc1F` [FLUCONAZOLE], which Activity [1] is on record?
The Activity was “Not Active”.

What about the Activity [2] of the same molecule?
The Activity was “Not Active”.
